Measured values published in ChEMBL document CHEMBL1287760, “Optimization of purine-nitrile TbcatB inhibitors for use in vivo and evaluation of efficacy in murine models” (Bioorg Med Chem, 2010).
Converted amounts (≈) assume the structure as drawn. The source made the active and inactive calls. The calls are words filed in the database; no cut-off is given here.

Key:
HEK293 = test: Cytotoxicity against human HEK293 cells after 72 hrs by alamar blue assay; format: cell-based; settings: hek293, 72 h
HepG2 = test: Cytotoxicity against human HepG2 cells after 72 hrs by alamar blue assay; format: cell-based; settings: hepg2, 72 h
BJ = test: Cytotoxicity against human BJ cells after 72 hrs by alamar blue assay; format: cell-based
Raji = test: Cytotoxicity against human Raji cells after 72 hrs by alamar blue assay; format: cell-based
[1] = Toxicity in human erythrocyte assessed as hemolysis at 10 uM after 5 hrs; format: cell-based; settings: erythrocytes, read-out: Activity
How it was run: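 Human erythrocytes washed three times after spinning whole blood at 1000g for 5 min. Test compound at 10 µM final, 2% hematocrit. PBS negative control; 0.4% saponin dilution series as standard. After centrifugation, supernatant absorbance read at 414 nm and % hemolysis taken from the calibration curve. Triplicate.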

[2] = Chemical stability in dimethyl sulfoxide at pH 3 after 14 days; format: physicochemical; settings: buffer, pH 3, 336 h
How it was run: (§1)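 DMSO stability followed over 14 days for non-metabolic degradation.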

[3] = Chemical stability in dimethyl sulfoxide at pH 5 after 14 days; format: physicochemical; settings: buffer, pH 5, 336 h; how it was run: as §1
[4] = Chemical stability in dimethyl sulfoxide at pH 7.4 after 14 days; format: physicochemical; settings: buffer, pH 7.4, 336 h; how it was run: as §1
[5] = Chemical stability in phosphate buffered saline at pH 3 after 14 days; format: physicochemical; settings: buffer, pH 3, 336 h
How it was run: (§2)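 Stability in PBS (pH 3, 5 and 7.4) followed over 14 days for non-metabolic degradation.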

[6] = Chemical stability in phosphate buffered saline at pH 5 after 14 days; format: physicochemical; settings: buffer, pH 5, 336 h; how it was run: as §2
[7] = Chemical stability in phosphate buffered saline at pH 7.4 after 14 days; format: physicochemical; settings: buffer, pH 7.4, 336 h; how it was run: as §2
[8] = Half life in CD1 mouse liver microsomes by UPLC-MS analysis; format: ADME, Microsome; settings: for half-life: CD1, mouse, liver microsomes
How it was run: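 CD-1 female mouse liver microsomes in 0.1 M potassium phosphate pH 7.4 with EDTA and NADPH-regenerating solutions, 37 °C, shaken. Samples at 0, 0.5, 1 and 2 h quenched with cold acetonitrile containing caffeine internal standard. UPLC–MS (SIR) read-out. Log peak-area ratio versus time gives slope; k = −2.303 × slope, t1/2 = 0.693/k.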

[9] = Half life in CD1 mouse plasma by UPLC-MS analysis; format: ADME, cell-free
How it was run: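 Half-life in mouse plasma measured at 37 °C.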

[10] = Permeability of the compound assessed as ratio of compound in acceptor chamber to amount of compound in donor chamber at pH 3 by PAMPA assay; format: ADME
[11] = Permeability of the compound assessed as ratio of compound in acceptor chamber to amount of compound in donor chamber at pH 5 by PAMPA assay; format: ADME
[12] = Permeability of the compound assessed as ratio of compound in acceptor chamber to amount of compound in donor chamber at pH 7.4 by PAMPA assay; format: ADME
[13] = Aqueous solubility of compound in deionized water; format: physicochemical
How it was run: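 Aqueous solubility measured in deionized water.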

Trypanosoma brucei [14] = test: Antitrypanosomal activity against Trypanosoma brucei after 48 hrs; format: functional, organism-based
Mus musculus [15] = test: Stability of the compound in po dosed mouse blood assessed as 3-(2-cyano-6-(3,4-dichlorobenzylamino)-9H-purin-9-yl)propanoic acid level; format: ADME, organism-based; settings: in vivo
How it was run: (§3)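 Oral gavage of compound suspensions to female Balb/c mice; blood sampled retro-orbitally at 1, 2 and 4 h (one sample per mouse) and by cardiac puncture at 48 h. Parent compound and metabolites measured by UPLC–MS; metabolite identity assigned by MS/MS against a synthesized standard.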

Mus musculus [16] = test: Stability of the compound in po dosed mouse blood assessed as 3-(2-cyano-6-(3,4-dichlorobenzylamino)-9H-purin-9-yl)propanoic acid level after 1 hr; format: ADME, organism-based; settings: in vivo; how it was run: as §3
Mus musculus [17] = test: Stability of the compound in po dosed mouse blood assessed as 3-(2-cyano-6-(3,4-dichlorobenzylamino)-9H-purin-9-yl)propanoic acid level after 4 hrs; format: ADME, organism-based; settings: in vivo; how it was run: as §3
[18] = Therapeutic index, ratio of EC50 for human cells to EC50 for Trypanosoma brucei; settings: human cells versus Trypanosoma brucei, read-out: Ratio EC50
How it was run: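 Index = EC50 against the most sensitive mammalian line (HEK 293, Hep G2, BJ, Raji) divided by EC50 against T.b. brucei.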

[19] = Long term solid state stability of the compound at simulated tropical condition after 30 days; format: physicochemical; settings: 720 h
[20] = Cmax in mouse plasma at 200 mg/kg, ip; format: ADME, organism-based; parameters: dose 200 mg/kg, route intraperitoneal
[21] = Cmax in mouse plasma at 200 mg/kg, po; format: ADME, organism-based; parameters: dose 200 mg/kg, route oral
How it was run: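 Female Balb/c mice given oral gavage suspensions (20% ethanol/40% propylene glycol/10% PEG 400/30% PBS pH 7.4), 0.1 ml per 20 g, at 50–1000 mg/kg. Retro-orbital blood (0.1 ml, EDTA) taken from a different mouse at 1, 2, 4 h, some also at 8, 12, 24 h, plus a 48 h cardiac bleed. Plasma precipitated with 3 parts cold acetonitrile; concentration by UV/HPLC.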

Mus musculus [22] = test: Toxicity in mouse at 200 mg/kg, po qd for 10 days; format: organism-based; parameters: dose 200 mg/kg, route oral; settings: in vivo, 240 h
How it was run: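 Five female Balb/c mice given 200 mg/kg daily by oral gavage for 10 days and monitored to day 30. One mouse sent for CBC, serum chemistry and necropsy on day 10 and another on day 30. Functional observational battery used.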

Mus musculus [23] = test: Toxicity in mouse assessed as decreased movement at 2 to 8 mg/kg, iv measured immediately after dosing; format: organism-based; parameters: dose 2-8 mg/kg, route intravenous; settings: in vivo
How it was run: (§4)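 Female Balb/c mice dosed by lateral tail-vein injection of solubilized compound at 2, 4 and 8 mg/kg (0.4–1.6 mg/ml solutions, 0.1 ml per 20 g). Observed by a modified Irwin functional observational battery (gait, alertness, respiration, piloerection, vasodilation, vocalization).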

Mus musculus [24] = test: Toxicity in mouse assessed as transient darkening of the eyes at 2 to 8 mg/kg, iv measured immediately after dosing; format: organism-based; parameters: dose 2-8 mg/kg, route intravenous; settings: in vivo; how it was run: as §4
Mus musculus [25] = test: Toxicity in mouse assessed as decreased movement at 2 to 8 mg/kg, iv measured after 30 seconds; format: organism-based; parameters: dose 2-8 mg/kg, route intravenous; settings: in vivo, 0.5 min; how it was run: as §4
Mus musculus [26] = test: Toxicity in mouse assessed as transient darkening of the eyes at 2 to 8 mg/kg, iv measured after 30 seconds; format: organism-based; parameters: dose 2-8 mg/kg, route intravenous; settings: in vivo, 0.5 min; how it was run: as §4
[27] = Ratio of plasma concentration mouse at 200 mg/kg, po to EC50 for Trypanosoma brucei; format: ADME, organism-based; parameters: dose 200 mg/kg, route oral; settings: in vivo
[28] = Ratio of plasma concentration mouse at 200 mg/kg, po to EC90 for Trypanosoma brucei; format: ADME, organism-based; parameters: dose 200 mg/kg, route oral; settings: in vivo
[29] = Toxicity in po dosed mouse assessed as maximum tolerated dosage; format: organism-based; settings: in vivo
How it was run: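 Female balb/c mice, 10–12 weeks, housed individually. Oral gavage in a four-stage escalation: vehicle, then 50, 100 and 200 mg/kg. Some groups went on to 400 and 1000 mg/kg. Dose volume 0.1 ml per 20 g. Twelve mice per compound. A modified Irwin FOB was run for 15 min after each dose and at 1–48 h (gait, alertness, respiration, piloerection, vasodilation, vocalization). Necropsy, CBC and serum chemistry were done at 48 h.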

Trypanosoma brucei [30] = test: Antitrypanosomal activity against Trypanosoma brucei 221 infected in BALB/c mouse assessed as decrease of parasitemia at 200 mg/kg, po qd for 5 days measured on day 4; format: functional, organism-based; parameters: dose 200 mg/kg
How it was run: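 Female Balb/C mice (10–12 weeks) infected ip on day 0 with ~800 T.b. brucei strain 221 (0.1 ml of 8 × 10³ parasites/ml in unsupplemented HMI-9; parasites grown to 10⁷/ml in supplemented HMI-9). Randomized to oral gavage of 200 mg/kg suspension or vehicle (20% ethanol/40% propylene glycol/10% PEG 400/30% PBS pH 7.4) on days 0–4. Parasitemia counted by hemocytometer in saphenous blood every third day from day 4.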

Trypanosoma brucei [31] = test: Antitrypanosomal activity against Trypanosoma brucei 221 infected in BALB/c mouse assessed as decrease of parasitemia at 200 mg/kg, po qd for 5 days measured on day 6; format: functional, organism-based; parameters: dose 200 mg/kg
Trypanosoma brucei [32] = test: Antitrypanosomal activity against Trypanosoma brucei 221 infected in BALB/c mouse assessed as increase of mouse survival days at 200 mg/kg, po qd for 5 days relative to control; format: functional
How it was run: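 Female Balb/C mice (10–12 weeks) infected on day 0 by IP injection of ~800 T.b. brucei 221 parasites (cultured in HMI-9 with 10% FBS and 10% Serum Plus, diluted to 8 × 10³ parasites/ml, 0.1 ml). Oral gavage of 200 mg/kg on days 0–4 in 20% ethanol/40% propylene glycol/10% PEG 400/30% PBS pH 7.4; vehicle controls. Mice were randomly assigned to groups. Parasitemia was counted by hemocytometer every third day from day 4. Survival days were recorded.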

[33] = Cmax in mouse brain at 200 mg/kg, po
[34] = Drug level in mouse brain at 200 mg/kg, po after 24 hrs; settings: read-out: Drug uptake
[35] = Cmax in mouse plasma at 50 to 1000 mg/kg, po after 1 to 4 hrs
[36] = Ratio of drug level in brain to plasma in mouse at 200 mg/kg, po after 24 hrs
[37] = test system: Trypanosoma brucei rhodesiense; test: Antitrypanosomal activity against Trypanosoma brucei rhodesiense STIB900 infected in NMRI mouse assessed as increase of mouse survival time at 50 to 200 mg/kg, po qd
Mus musculus [38] = test: Stability of the compound in po dosed mouse blood; format: ADME, organism-based; settings: in vivo; how it was run: as §3
[39] = Inhibition of Trypanosoma brucei cathepsin B expressed in Pichia pastoris

| SMILES | Activity (HEK293) | Activity (HepG2) | Activity (BJ) | Activity (Raji) | hemolysis at 5 h, 10 µM [1] [%] | Stability [2] | Stability [3] | Stability [4] | Stability [5] | Stability [6] | Stability [7] | half-life [8] [h] | half-life [9] [h] | Ratio [10] | Ratio [12] | solubility [13] [µM] | EC50 (Trypanosoma brucei [14]) [µM] | selectivity ratio [18] | Stability (Mus musculus [38]) | also measured |
| --- | --- | --- | --- | --- | --- | --- | --- | --- | --- | --- | --- | --- | --- | --- | --- | --- | --- | --- | --- | --- |
| N#Cc1nc(NCc2ccc(Cl)c(Cl)c2)c2ncn(CCCO)c2n1 | Non-toxic | Non-toxic | Non-toxic | Non-toxic | 0.7 | Stable | Stable | Stable | Stable | Stable | Stable | 0.6 | 5.1 | 1500 | 1300 | 10.4 (≈ 3.92 µg/mL) | 1.4 | > 20 | – | Ratio [11]: 960; Stability (Mus musculus [15]): > 50 µM; Stability (Mus musculus [16]): Unstable; Stability (Mus musculus [17]): Unstable |
| N#Cc1nc(NCc2ccc(Cl)c(Cl)c2)c2ncn(CCCC(F)(F)F)c2n1 | – | – | – | – | 0.4 | – | – | – | – | – | – | – | 177 | – | – | 0.3 (≈ 0.129 µg/mL) | 0.53 | > 20 | – | t1/2 ([8]; mouse, microsomes): Stable; Stability [19]: Stable; Tmax [20]: 4 h; Tmax [21]: 24 h; Activity (Mus musculus [22]): Non-toxic; Activity (Mus musculus [23]): Non-toxic; Activity (Mus musculus [24]): Non-toxic; Activity (Mus musculus [25]): Non-toxic; Activity (Mus musculus [26]): Non-toxic; Ratio [27]: 20; Ratio [28]: 10; MTD [29]: 1000 mg/kg; Activity (Trypanosoma brucei [30]): inactive; Activity (Trypanosoma brucei [31]): inactive; Survival (Trypanosoma brucei [32]): 9.6 days; Tmax [33]: 4 h; concentration at 24 h [34]: 20 µM; Cmax [35]: 6 µM; Kp at 24 h [36]: 2; Activity [37]: inactive |
| Cc1cccc(C)c1-c1cccc(CNc2nc(C#N)nc3c2ncn3CCCO)c1 | Non-toxic | Non-toxic | Non-toxic | Non-toxic | 1.1 | Stable | Stable | Stable | Stable | Stable | Stable | 0.43 | 25.7 | – | – | 1 (≈ 0.412 µg/mL) | 0.27 | > 20 | Unstable | – |
| N#Cc1nc(NCc2ccc(Cl)c(Cl)c2)c2ncn(CCC(=O)O)c2n1 | – | – | – | – | – | – | – | – | – | – | – | – | – | – | – | – | > 25 | – | – | IC50 [39]: 2.6 µM |
| CCCCn1cnc2c(NCc3ccc(Cl)c(Cl)c3)nc(C#N)nc21 | – | – | – | – | 0.9 | – | – | – | – | – | – | 0.74 | 247 | – | – | 0.7 (≈ 0.263 µg/mL) | 0.5 | > 20 | – | – |
| COCCCn1cnc2c(NCc3ccc(Cl)c(Cl)c3)nc(C#N)nc21 | – | – | – | – | 0.7 | – | – | – | – | – | – | 0.53 | 40.9 | 1800 | 1770 | 4.2 (≈ 1.64 µg/mL) | 2.4 | > 10 | Unstable | – |
